Assay type in all cases: functional
The subject of assay [1] is Mus musculus. Description: Compound was evaluated for anticancer activity against Sarcoma180 tumor bearing mice by measuring average weight (dose 10 mg/kg daily). Put shortly: (§1)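 Sarcoma 180 ascites-bearing CDF1 mice (~10^6 cells ip) dosed ip daily for 6 consecutive days starting 24 h after implantation, drug suspended with 20% aqueous Tween 80 in isotonic saline. Mice weighed during the experiment; percent body weight change from onset to end of therapy recorded as the toxicity index, average per group; 5–15 mice per value.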

For assay [2], the system named is Mus musculus. Description: Compound was evaluated for anticancer activity against Sarcoma180 tumor bearing mice by measuring T/C X 100 (dose 10 mg/kg daily). The method, boiled down:
(§2)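 CDF1 mice given ~10^6 Sarcoma 180 ascites cells ip (from 7-day donor ascites, saline-diluted); compound as fine suspension in a few drops 20% aqueous Tween 80 made up in isotonic saline, 0.5 mL ip once daily for 6 days from 24 h post-implant. Survival time of treated vs vehicle-injected controls expressed as T/C × 100; 5–15 mice per value.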

Assay [3] relates to Mus musculus. Description: Compound was evaluated for anticancer activity against Sarcoma180 tumor bearing mice by measuring average weight (dose 2.5 mg/kg daily). The method, boiled down: as §1
Assay [4] concerns Mus musculus. Description: Compound was evaluated for anticancer activity against Sarcoma180 tumor bearing mice by measuring T/C X 100 (dose 2.5 mg/kg daily). Put shortly: as §2
The test system of assay [5] is Mus musculus. Description: Compound was evaluated for anticancer activity against Sarcoma180 tumor bearing mice by measuring average weight (dose 5 mg/kg daily). The method, boiled down: as §1
Assay [6] deals with Mus musculus. Description: Compound was evaluated for anticancer activity against Sarcoma180 tumor bearing mice by measuring T/C X 100 (dose 5 mg/kg daily). The method, boiled down: as §2
Assay [7] deals with Mus musculus. Description: Compound was evaluated for anticancer activity against Sarcoma180 tumor bearing mice by measuring average weight (dose 7.5 mg/kg daily). The method, boiled down:
as §1

In assay [8] the test system is Mus musculus. As to the kind of experiment: Compound was evaluated for anticancer activity against Sarcoma180 tumor bearing mice by measuring T/C X 100 (dose 15 mg/kg daily). Put shortly:
as §2

Assay [9] relates to Mus musculus. Description: Compound was evaluated for anticancer activity against Sarcoma180 tumor bearing mice by measuring average weight (dose 3.25 mg/kg daily). The method, boiled down: as §1
Assay [10] relates to Mus musculus. As to the kind of experiment: Compound was evaluated for anticancer activity against Sarcoma180 tumor bearing mice by measuring average weight (dose 15 mg/kg daily). Put shortly: as §1
Assay [11] deals with Mus musculus. As to the kind of experiment: Compound was evaluated for anticancer activity against Sarcoma180 tumor bearing mice by measuring T/C X 100 (dose 3.25 mg/kg daily). The method, boiled down:
as §2

The subject of assay [12] is Mus musculus. As to the kind of experiment: Compound was evaluated for anticancer activity against Sarcoma180 tumor bearing mice by measuring T/C X 100 (dose 7.5 mg/kg daily). Put shortly: as §2

Consider `CNC(=O)OCC1=C(COC(=O)NC)C(=O)c2ccccc2C1=O`, for which the Average weight with Mus musculus [1] is listed as -10%; in the assay with Mus musculus [3] it was 3.8%; with Mus musculus [5], -7.6%. In addition, the T/C was determined as 200 in the assay with Mus musculus [2], 266 with Mus musculus [4] and 177 in the assay on Mus musculus [6].

Regarding `CS(=O)(=O)OCC1=C(COS(C)(=O)=O)C(=O)c2ccccc2C1=O`, the figures for the Average weight with Mus musculus [1], with Mus musculus [3] and in the assay on Mus musculus [5] were -2%, 18.4% and 5.9%, respectively. The T/C in the assay with Mus musculus [2] came to 232; with Mus musculus [4], 114; with Mus musculus [6], 204.

`O=C1C(CBr)=C(CBr)C(=O)c2ccccc21`: the results for the Average weight in the assay with Mus musculus [7], in the assay with Mus musculus [9] and in the assay with Mus musculus [10] were -14.3%, -8.8% and -14.1%, respectively. Moreover, the T/C came out at 140 in the assay on Mus musculus [8], 165 in the assay with Mus musculus [11] and 130 in the assay on Mus musculus [12].

For the molecule `CC1=C(C)C(=O)c2ccccc2C1=O`, the values for the Average weight in the assay on Mus musculus [7], in the assay on Mus musculus [9] and in the assay on Mus musculus [10] were 1.3%, 1.4% and 0.5%, respectively. Moreover, the T/C in the assay on Mus musculus [8] was 103; in the assay on Mus musculus [11] it was 104; with Mus musculus [12], 78.

Consider `O=C1C(CCl)=C(CCl)C(=O)c2ccccc21`, for which the Average weight is -10.3% in the assay with Mus musculus [7], -15.1% with Mus musculus [9] and -15.6% with Mus musculus [10]. The T/C in the assay with Mus musculus [8] is 122; in the assay with Mus musculus [11], 100; in the assay on Mus musculus [12], 158.

For `Cc1ccc(S(=O)(=O)OCC2=C(COS(=O)(=O)c3ccc(C)cc3)C(=O)c3ccccc3C2=O)cc1`, the Average weight was 13.8% in the assay with Mus musculus [1], 22.3% in the assay with Mus musculus [3] and 21% in the assay on Mus musculus [5]. Moreover, the T/C with Mus musculus [2] was found to be 126; in the assay with Mus musculus [4] it was 130; with Mus musculus [6], 138.

`O=C(NCCCl)OCC1=C(COC(=O)NCCCl)C(=O)c2ccccc2C1=O`: the figures for the Average weight in the assay with Mus musculus [1], in the assay on Mus musculus [3] and in the assay with Mus musculus [5] were -7.8%, 0% and -4.3%, respectively. For the same molecule, the T/C with Mus musculus [2] worked out at 189; with Mus musculus [4] it was 230; with Mus musculus [6] it was 209.

For the molecule `O=C1C(CO)=C(CO)C(=O)c2ccccc21`, the Average weight with Mus musculus [7] is listed as -14.3%; in the assay with Mus musculus [9] it was 10.8%; in the assay on Mus musculus [10], -9.9%. The T/C with Mus musculus [8] is listed as 37; in the assay on Mus musculus [11], 55; in the assay with Mus musculus [12] it was 51.

Values taken from ChEMBL document CHEMBL1122676, “2,3-Dimethyl-1,4-naphthoquinone derivatives as bioreductive alkylating agents with cross-linking potential” (1984).
